# Screening data from PubChem BioAssay.
# KCNK9 inh – blocks the human KCNK9 two-pore domain potassium channel; HEK293 KCNK9, FluxOR thallium flux fluorescence; stronger effect = lower value; B-score at 10 µM; 1.2% of 310,000 active; AID 488922;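 active means ratio B-score over 3 SD below the library mean, with starting fluorescence within 5 SD of its mean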;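 further: negative B-score means less thallium flux so channel inhibition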
# hERG rescue – compounds protecting human hERG from proarrhythmic drug block. Q12809. CHO-hERG, FluxOR thallium flux, dofetilide IC70 present. activation (rescue from dofetilide block), less the hit threshold, % at 10 µM. 0.51% of 310,000 active;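 active means activation above the mean of controls blocked by dofetilide plus 5 SD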;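 further: thallium influx through hERG after potassium depolarization seen as dye fluorescence rise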
# KCNQ1 pot – potentiators or activators of human KCNQ1 potassium channel; P51787; CHO-K1 KCNQ1, thallium flux FluxOR fluorescence; stronger effect = higher value; B-score at 10 µM; 0.35% of 310,000 active; AID 2648;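 active means fluorescence ratio B-score, a plate-corrected score, at least three library SD, with initial intensity B-score within 5 SD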
#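 Assay system: CHO-K1 cells stably expressing KCNQ1. Medium: assay buffer for compound exposure, DMSO matched across wells. Timing: 37 °C overnight plating, 90-min dark dye load, 20-min compound pretreatment. Signal: kinetic FluxOR fluorescence, 10 s baseline plus 110 s post-stimulus.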
# KCNK3 block – human KCNK3 channel inhibition, primary screen. O14649. B-score at 10 µM. AID 602410. 0.84% of 340,000 active. CHO-KCNK3 thallium flux, FluxOR fluorescence; stronger effect = lower value;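 active means B-score under library mean minus 4 SD, starting fluorescence ratio at most library mean plus 5 SD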;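 further: more negative B-score means stronger inhibition of thallium flux through KCNK3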
# KCNQ1 block – human KCNQ1 channel inhibition | 1.3% of 310,000 active | B-score at 10 µM | P51787 | CHO-K1 KCNQ1, FluxOR thallium flux fluorescence; stronger effect = higher value | AID 2642;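 active means compounds whose thallium flux B-score, printed positive for inhibition, exceeds three library SD while starting fluorescence stays within three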;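 further: channel opened by potassium depolarization with thallium stimulus after 20 min compound exposure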
# Kir21 block – Kir2.1 (mouse) channel inhibition. HEK293-Kir2.1, FluxOR thallium flux fluorescence; stronger effect = lower value. B-score at 10 µM. 0.85% of 310,000 active;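 active means fluorescence ratio B-score at or below minus 3 SD of library scores, with starting-brightness B-score within 2 SD, cut at about -4.2 in these data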;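 further: channel flux triggered by added potassium and thallium sulfate stimulus; B-score of peak minus minimum fluorescence over baseline after thallium stimulus; more negative B-score means stronger Kir2.1 block with less thallium influx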
# Target sequence (P35561 whole entry, looked up): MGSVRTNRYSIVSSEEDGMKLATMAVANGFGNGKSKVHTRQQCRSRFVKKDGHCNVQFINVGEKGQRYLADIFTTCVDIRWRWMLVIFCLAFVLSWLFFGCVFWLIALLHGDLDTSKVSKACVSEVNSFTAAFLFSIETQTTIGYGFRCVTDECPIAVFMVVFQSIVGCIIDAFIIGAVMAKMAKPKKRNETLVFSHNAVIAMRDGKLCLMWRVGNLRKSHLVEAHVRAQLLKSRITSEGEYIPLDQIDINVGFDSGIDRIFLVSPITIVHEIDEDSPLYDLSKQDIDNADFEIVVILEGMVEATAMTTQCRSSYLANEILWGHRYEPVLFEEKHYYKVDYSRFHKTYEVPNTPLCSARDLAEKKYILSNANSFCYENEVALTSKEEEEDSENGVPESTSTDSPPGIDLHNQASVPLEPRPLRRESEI
# The depositor's hits bear a star; i = inactive; · = not tested or not shown. In the library only some 3.8% were active in any assay of this set; here they are far more common.
SMILES,KCNK9 inh,hERG rescue,KCNQ1 pot,KCNK3 block,KCNQ1 block,Kir21 block
CCCOC(=S)NC(=O)c1sc2ccccc2c1Cl,i,15*,49*,i,i,0.2
CCOC(=O)C1=C(C)N=c2s/c(=C\c3ccncc3)c(=O)n2C1c1ccc2c(c1)OCO2 (centres undefined),i,-14,i,i,8*,-0.76
CCOC(=O)C1=C(C)N=c2s/c(=C\c3ccc(OCC(=O)O)cc3)c(=O)n2C1c1ccc(Cl)cc1 (centres undefined),i,-7,i,i,7*,-1.1
C=CC[n+]1c(C)csc1Nc1cccc(Br)c1,-6.6*,-14,i,i,i,0.04
OCCNCCOc1ccccc1F,i,-2,i,i,i,0.43
COC(=O)c1[nH]c2ccc(F)cc2c1NS(=O)(=O)c1ccc(OC)cc1OC,-6.6*,-4,i,i,i,0.01
C=CCc1cc(C(=O)N2CCCCC2)ccc1O,i,-13,i,i,i,0.49
CN(CCc1ccccn1)C(=O)CCC1CCCN(C(=O)c2ccc3c(c2)OCCO3)C1 (centres undefined),i,-7,i,i,i,-0.05
Cc1cccc([C@H]2[C@@H]3C=CCC[C@@H]3C(=O)N2Cc2ccccc2)c1,·,·,·,i,·,·
CCCOC(=O)c1ccc(OC(=O)c2ccco2)cc1,i,-9,i,i,i,-4.4*
COC(=O)c1ccc(Cl)c(NC(=O)CN(c2ccc3c(c2)OCO3)S(C)(=O)=O)c1,i,-6,i,i,i,1.4
CCCCCc1ccc(OCCCC[n+]2cccc(C)c2)c(CCCCC)c1,-7.5*,-27,i,i,10*,-5.1*
CC(=O)c1ccc(-c2cccc(-c3nc4ccccn4c3NC3CCCCC3)c2)cc1,-7.7*,-6,i,i,i,0
COc1ccccc1N1CN(S(=O)(=O)c2ccc(C)cc2)c2nc3ccccc3nc21,·,·,·,-9.9*,·,·
COC(=O)c1sc(NC(=S)NC(=O)c2ccccc2C)nc1C,i,25*,42*,i,i,0.41
Cc1ccc(NC(=S)NC(=O)c2ccc(Br)o2)c(C)c1,i,0,i,i,i,-1.6
O=C(Nc1nnc(-c2ccncc2)o1)c1ccccc1,i,-8,i,i,i,1.1
COc1ccc2nc(NC(=O)CCNC(=O)c3ccco3)sc2c1,·,·,·,i,·,·
COc1ccc(NC(=O)NC2(C(=O)N3CCOCC3)CCCCC2)cc1,i,-11,i,i,i,0
COc1ccc(OC)c(NC(=S)N2CCN(C/C=C/c3ccccc3)CC2)c1,i,49*,i,i,i,-1.3
CCOc1ccc(-n2cc(C(=O)c3cc(Cl)ccc3O)cc(C#N)c2=O)cc1,i,-8,i,i,8*,-2
O=C(Nc1ccc2c(c1)OCO2)C1CCCN1C(=O)Nc1ccccc1F (centres undefined),i,5.6*,i,i,i,0.98
Cc1ccsc1C(=O)N1CCCC(CO)(Cc2ccccc2F)C1 (centres undefined),i,-14,i,i,i,-0.64
Cc1ccc(S(=O)(=O)N2CCCCC2CCNC(=O)C(=O)NCC2CCCO2)cc1 (centres undefined),i,-17,i,i,i,0.03
CCCCNC(=S)N(Cc1c(C)noc1C)c1ccccc1,i,-6,i,i,i,-5.4*
SMILES,KCNK9 inh,hERG rescue,KCNQ1 pot,KCNK3 block,KCNQ1 block,Kir21 block
CCOC(=O)C(=CNc1cccnc1Oc1ccc(C)c2c1CCC2)C(=O)OCC,-7.2*,-8,i,i,i,-2.1
Cc1cc(C(=O)COc2cc(F)ccc2[N+](=O)[O-])c(C)n1CC1CCCO1 (centres undefined),·,·,·,i,·,·
CCOc1ccccc1CNCC1CCCO1 (centres undefined),i,-12,i,i,i,-0.44
COc1ccc(C2=NN(c3ccc(C=O)cc3)C(c3ccccc3)C2)cc1 (centres undefined),i,-4,i,·,6*,-0.05
CC(=O)Nc1ccc(NC(=O)CNC(=O)c2cccc(C)c2)cc1,i,0,i,i,i,-0.24
COc1ccc(C)cc1S(=O)(=O)NNc1nc(C)cc(C)n1,·,·,·,i,·,·
O=C(/C=C/c1ccccc1O)c1ccco1,i,-1,i,i,i,-3.5
CCN(CC)C(=O)CSc1nnnn1-c1ccc(F)c(Cl)c1,i,-1,i,i,i,-0.02
Nc1cccnc1-n1nc(C(F)(F)F)cc1C(F)(F)F,i,-7,i,i,i,-0.54
COc1cccc(CC(=O)Nc2nc3ccccc3[nH]2)c1,i,4.9*,i,i,i,0.47
COc1ccc(NC(=O)CSc2nc3nc(-c4cccs4)cc(C(F)(F)F)c3c(=O)[nH]2)c(OC)c1,i,-5,i,i,9*,0.12
Nc1cc(Cl)ccc1C(=O)OCC(=O)N1CCCCCC1,·,·,·,i,·,·
CC(C)(C)c1ccccc1OCCCCCn1ccnc1,i,-22,i,i,i,-7.4*
CCSC1=N/C(=C\c2ccc(C)s2)C(=O)S1,i,-7,i,i,i,-1.9
COc1cc(/C=N/N=C(N)N)ccc1OCc1ccc(Cl)cc1,i,-32,i,i,13*,-8.2*
CCCCCCCCCc1nc2sc3c(c2c(=O)n1NC(=O)c1ccccc1[N+](=O)[O-])CC(C)(C)OC3,i,-9,i,i,8*,-0.07
CCCc1nc2ccccc2c(C(=O)OCC(=O)N2CCc3ccccc32)c1CC,-6.6*,-11,i,i,i,-1.3
CCOC(=O)c1ccc2c(c1)n(CC)c(/C=C/N(C)c1ccccc1)[n+]2CC,i,-29,i,i,8*,0.62
CC(Oc1ccc(F)cc1)C(=O)Nc1cc(C(F)(F)F)ccc1-n1cncn1 (centres undefined),i,-15,i,i,i,-3.8
CCNC(=O)N1CCCC(C(=O)c2ccc(OC)c(OC)c2)C1 (centres undefined),i,-10,i,i,i,-1.3
O=C(NCCc1ccccc1)c1ccc2c(c1)OCCCO2,i,-4,i,i,i,-0.69
CC(C(=O)NCc1cccnc1)c1ccc([N+](=O)[O-])cc1 (centres undefined),i,-10,i,i,i,-0.65
